From ChEMBL document CHEMBL3271970, “Radiopharmaceuticals. 16. Halogenated dopamine analogs. Synthesis and radiolabeling of 6-iododopamine and tissue distribution studies in animals” (J Med Chem, 1976)

Key:
Mus musculus [1] = test: Biodistribution in adrenal gland of mouse assessed per organ at 8 to 11 x 10^-8 mol, iv measured after 120 mins; format: ADME, organism-based; conditions: in vivo, 2 h
How it was run: (§1)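 [131I]- or [123I]-6-iododopamine in water or saline, used within 30 min of preparation. Injected iv at 8-11 × 10^-8 mol/mouse. Mice killed by ether overdose at 5-240 min; 3-10 mice per time point. Tissue radioactivity expressed as % dose/organ ± SD.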

Kidney [2] = test: Biodistribution in kidney of mouse assessed per organ at 8 to 11 x 10^-8 mol, iv measured after 60 mins; format: ADME, organism-based; conditions: in vivo, 1 h; how it was run: as §1
Kidney [3] = test: Biodistribution in kidney of mouse assessed per organ at 8 to 11 x 10^-8 mol, iv measured after 240 mins; format: ADME, organism-based; conditions: in vivo, 4 h; how it was run: as §1
[4] = Biodistribution in adrenal medulla of mongrel dog assessed per organ at 1.29 x 10^-6 mol, iv measured after 2 hrs; format: ADME, organism-based, Canis lupus familiaris; conditions: in vivo
How it was run: (§2)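 Radioiodinated ([123I] or [131I]) 6-iododopamine in water or saline, used within 30 min of preparation. Given iv at 1.29 × 10^-6 mol/dog; one dog per time point, killed at 2 or 24 h. Large organs counted as three samples and averaged; adrenals and thyroid taken intact and counted. Expressed as % dose/organ.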

Blood [5] = test: Biodistribution in blood of rat at 3.6 x 10^-8 mol, iv measured after 5 mins; format: ADME, organism-based; conditions: in vivo
How it was run: (§3)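 [131I]-6-iododopamine in water or saline, used within 30 min of preparation. Injected iv at 3.6 × 10^-8 mol/rat. Rats killed by ether overdose at 5 min to 24 h. Blood radioactivity expressed as % dose/g, mean ± SD of four rats.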

Rattus norvegicus [6] = test: Biodistribution in thyroid gland of rat assessed per organ at 3.6 x 10^-8 mol, iv measured after 24 hrs; format: ADME, organism-based; conditions: in vivo
How it was run: (§4)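 [131I]-labelled tracer in water or saline, injected within 30 min of preparation. Rats given 3.6 × 10^-8 mol/rat iv, killed by ether overdose at each time point. Organs excised and radioactivity counted as % dose/organ, mean ± SD of four rats.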

Adrenal medulla [7] = test: Biodistribution in adrenal medulla of rat assessed per organ at 3.6 x 10^-8 mol, iv measured after 2 hrs; format: ADME, organism-based; conditions: in vivo
How it was run: (§5)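 [131I]-6-iododopamine in water or saline, used within 30 min of preparation. Injected iv at 3.6 × 10^-8 mol/rat. Rats killed by ether overdose at 5, 30 or 60 min, or at 2, 4 or 24 h. Tissue radioactivity expressed as % dose/organ, mean ± SD of four rats.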

Mus musculus [8] = test: Biodistribution in adrenal gland of mouse assessed per organ at 8 to 11 x 10^-8 mol, iv measured after 240 mins; format: ADME, organism-based; conditions: in vivo, 4 h; how it was run: as §1
[9] = Biodistribution in kidney of mongrel dog assessed per organ at 1.29 x 10^-6 mol, iv measured after 24 hrs; format: ADME, organism-based, Canis lupus familiaris; conditions: in vivo; how it was run: as §2
Rattus norvegicus [10] = test: Biodistribution in thyroid gland of rat assessed per organ at 3.6 x 10^-8 mol, iv measured after 60 mins; format: ADME, organism-based; conditions: in vivo, 1 h; how it was run: as §4
[11] = Biodistribution in thyroid gland of mongrel dog assessed per organ at 1.29 x 10^-6 mol, iv measured after 24 hrs; format: ADME, organism-based, Canis lupus familiaris; conditions: in vivo
How it was run: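 Radioiodine-labelled tracer given at 1.29 × 10^-6 mol/dog. One dog per time point, killed at 2 or 24 h. Thyroids and other small organs were taken intact and counted. Large organs were sampled three times and averaged. Result given as % dose/organ.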

Liver [12] = test: Biodistribution in liver of mouse assessed per organ at 8 to 11 x 10^-8 mol, iv measured after 60 mins; format: ADME, organism-based; conditions: in vivo, 1 h; how it was run: as §1
Liver [13] = test: Biodistribution in liver of mouse assessed per organ at 8 to 11 x 10^-8 mol, iv measured after 240 mins; format: ADME, organism-based; conditions: in vivo, 4 h; how it was run: as §1
Rattus norvegicus [14] = test: Biodistribution in thyroid gland of rat assessed per organ at 3.6 x 10^-8 mol, iv measured after 5 mins; format: ADME, organism-based; conditions: in vivo; how it was run: as §4
Blood [15] = test: Biodistribution in blood of rat at 3.6 x 10^-8 mol, iv measured after 4 hrs; format: ADME, organism-based; conditions: in vivo; how it was run: as §3
Kidney [16] = test: Biodistribution in kidney of mouse assessed per organ at 8 to 11 x 10^-8 mol, iv measured after 5 mins; format: ADME, organism-based; conditions: in vivo; how it was run: as §1
Kidney [17] = test: Biodistribution in kidney of rat assessed per organ at 3.6 x 10^-8 mol, iv measured after 24 hrs; format: ADME, organism-based; conditions: in vivo; how it was run: as §5
Liver [18] = test: Biodistribution in liver of mouse assessed per organ at 8 to 11 x 10^-8 mol, iv measured after 120 mins; format: ADME, organism-based; conditions: in vivo, 2 h; how it was run: as §1
Mus musculus [19] = test: Biodistribution in thyroid gland of mouse assessed per organ at 8 to 11 x 10^-8 mol, iv measured after 15 mins; format: ADME, organism-based; conditions: in vivo, 0.25 h
How it was run: (§6)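 Tracer labelled with either 123I or 131I, in water or saline, used within 30 min of preparation. Mice dosed iv at 8-11 × 10^-8 mol/mouse and killed by ether overdose. Organs counted as % dose/organ ± SD, n = 3-10 mice per time point.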

Liver [20] = test: Biodistribution in liver of rat assessed per organ at 3.6 x 10^-8 mol, iv measured after 2 hrs; format: ADME, organism-based; conditions: in vivo; how it was run: as §4
Mus musculus [21] = test: Biodistribution in adrenal gland of mouse assessed per organ at 8 to 11 x 10^-8 mol, iv measured after 5 mins; format: ADME, organism-based; conditions: in vivo; how it was run: as §1
Blood [22] = test: Biodistribution in blood of rat at 3.6 x 10^-8 mol, iv measured after 2 hrs; format: ADME, organism-based; conditions: in vivo; how it was run: as §3
Liver [23] = test: Biodistribution in liver of rat assessed per organ at 3.6 x 10^-8 mol, iv measured after 5 mins; format: ADME, organism-based; conditions: in vivo; how it was run: as §4
Mus musculus [24] = test: Biodistribution in thyroid gland of mouse assessed per organ at 8 to 11 x 10^-8 mol, iv measured after 120 mins; format: ADME, organism-based; conditions: in vivo, 2 h; how it was run: as §6
Liver [25] = test: Biodistribution in liver of rat assessed per organ at 3.6 x 10^-8 mol, iv measured after 30 mins; format: ADME, organism-based; conditions: in vivo, 0.5 h; how it was run: as §4
Kidney [26] = test: Biodistribution in kidney of rat assessed per organ at 3.6 x 10^-8 mol, iv measured after 30 mins; format: ADME, organism-based; conditions: in vivo, 0.5 h; how it was run: as §5
Mus musculus [27] = test: Biodistribution in thyroid gland of mouse assessed per organ at 8 to 11 x 10^-8 mol, iv measured after 5 mins; format: ADME, organism-based; conditions: in vivo; how it was run: as §6
Adrenal medulla [28] = test: Biodistribution in adrenal medulla of rat assessed per organ at 3.6 x 10^-8 mol, iv measured after 60 mins; format: ADME, organism-based; conditions: in vivo, 1 h; how it was run: as §5
Mus musculus [29] = test: Biodistribution in thyroid gland of mouse assessed per organ at 8 to 11 x 10^-8 mol, iv measured after 30 mins; format: ADME, organism-based; conditions: in vivo, 0.5 h; how it was run: as §6
Kidney [30] = test: Biodistribution in kidney of mouse assessed per organ at 8 to 11 x 10^-8 mol, iv measured after 30 mins; format: ADME, organism-based; conditions: in vivo, 0.5 h; how it was run: as §1
[31] = Biodistribution in adrenal medulla of mongrel dog assessed per organ at 1.29 x 10^-6 mol, iv measured after 24 hrs; format: ADME, organism-based, Canis lupus familiaris; conditions: in vivo; how it was run: as §2
Rattus norvegicus [32] = test: Biodistribution in adrenal cortex of rat assessed per organ at 3.6 x 10^-8 mol, iv measured after 5 mins; format: ADME, organism-based; conditions: in vivo; how it was run: as §5
Liver [33] = test: Biodistribution in liver of mongrel dog assessed per organ at 1.29 x 10^-6 mol, iv measured after 2 hrs; format: ADME, organism-based, Canis lupus familiaris; conditions: in vivo; how it was run: as §2
Mus musculus [34] = test: Biodistribution in adrenal gland of mouse assessed per organ at 8 to 11 x 10^-8 mol, iv measured after 60 mins; format: ADME, organism-based; conditions: in vivo, 1 h; how it was run: as §1
Rattus norvegicus [35] = test: Biodistribution in adrenal cortex of rat assessed per organ at 3.6 x 10^-8 mol, iv measured after 30 mins; format: ADME, organism-based; conditions: in vivo, 0.5 h; how it was run: as §5

**Q.** Which Drug uptake (Mus musculus [1]) does the source give for `Br.NCCc1cc(O)c(O)cc1[131I]` here?
**A.** 0.02 %ID

**Q.** And the Drug uptake (Kidney [2])?
**A.** 1 %ID

**Q.** And the Drug uptake (Kidney [3])?
**A.** 0.79 %ID

**Q.** What about the Drug uptake [4] of the same molecule?
**A.** 0.0062 %ID

**Q.** And the Drug uptake (Blood [5])?
**A.** 0.66 %ID

**Q.** And the Drug uptake (Rattus norvegicus [6])?
**A.** 0.65 %ID

**Q.** What about the Drug uptake (Adrenal medulla [7]) of the same molecule?
**A.** 0.0035 %ID

**Q.** And the Drug uptake (Mus musculus [8])?
**A.** 0.012 %ID

**Q.** And the Drug uptake [9]?
**A.** 0.075 %ID

**Q.** What about the Drug uptake (Rattus norvegicus [10]) of the same molecule?
**A.** 0.08 %ID

**Q.** And the Drug uptake [11]?
**A.** 0.48 %ID

**Q.** What about the Drug uptake (Liver [12]) of the same molecule?
**A.** 1.04 %ID

**Q.** What about the Drug uptake (Liver [13]) of the same molecule?
**A.** 0.94 %ID

**Q.** What about the Drug uptake (Rattus norvegicus [14]) of the same molecule?
**A.** 0.029 %ID

**Q.** What about the Drug uptake (Blood [15]) of the same molecule?
**A.** 0.055 %ID

**Q.** What about the Drug uptake (Kidney [16]) of the same molecule?
**A.** 8.03 %ID

**Q.** What about the Drug uptake (Kidney [17]) of the same molecule?
**A.** 0.024 %ID

**Q.** And the Drug uptake (Liver [18])?
**A.** 0.84 %ID

**Q.** What about the Drug uptake (Mus musculus [19]) of the same molecule?
**A.** 0.067 %ID

**Q.** And the Drug uptake (Liver [20])?
**A.** 0.33 %ID

**Q.** And the Drug uptake (Mus musculus [21])?
**A.** 0.03 %ID

**Q.** What about the Drug uptake (Blood [22]) of the same molecule?
**A.** 0.052 %ID

**Q.** What about the Drug uptake (Liver [23]) of the same molecule?
**A.** 4.58 %ID

**Q.** And the Drug uptake (Mus musculus [24])?
**A.** 0.176 %ID

**Q.** What about the Drug uptake (Liver [25]) of the same molecule?
**A.** 2.36 %ID

**Q.** And the Drug uptake (Kidney [26])?
**A.** 2.37 %ID

**Q.** And the Drug uptake (Mus musculus [27])?
**A.** 0.094 %ID

**Q.** And the Drug uptake (Adrenal medulla [28])?
**A.** 0.0038 %ID

**Q.** And the Drug uptake (Mus musculus [29])?
**A.** 0.084 %ID

**Q.** And the Drug uptake (Kidney [30])?
**A.** 1.69 %ID

**Q.** And the Drug uptake [31]?
**A.** 0.0021 %ID

**Q.** And the Drug uptake (Rattus norvegicus [32])?
**A.** 0.0098 %ID

**Q.** And the Drug uptake (Liver [33])?
**A.** 2.24 %ID

**Q.** What about the Drug uptake (Mus musculus [34]) of the same molecule?
**A.** 0.0087 %ID

**Q.** And the Drug uptake (Rattus norvegicus [35])?
**A.** 0.0062 %ID
